pIC50: −log10 of the molar value. Values belong to the compound of their own block, whether it stands above or below them.
Columns and labels:
[1] = Inhibition of V-ATPase-dependent lysosomal acidification in human CD4 positive T cells transduced with replication defective HIV containing GFP reporter (delta GPE) assessed as fluorescence of pH-sensitive Lysotracker dye incubated for 24 hrs by flow cytometry; type: cell-based; conditions: CD4+ T cell
How it was run: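 CD8-depleted PHA/IL-2-activated primary CD4+ T cells spinoculated with VSV-G-pseudotyped HIV ΔGPE, 48 h later plated 1×10^5/well and treated 24 h with serial dilutions (top 1000 nM, final IL-2 50 U/mL).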

[2] = Inhibition of Nef protein-dependent MHC-1 HLA-A2 down modulation in human CD4 positive T cells transduced with replication defective HIV containing GFP reporter (delta GPE) assessed as restoration of MHC-1 measured after 24 hrs by HLA-A2 staining based flow cytometry; type: cell-based, Human immunodeficiency virus, CD4+ T cell
[3] = Cytotoxicity against human CD4 positive T cells transduced with replication defective HIV containing GFP reporter (delta GPE) assessed as cell viability by measuring vital dye uptake incubated for 72 hrs by flow cytometric assay; type: toxicity, cell-based; conditions: for CC50 at 72 h: read-out: TC50
How it was run: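 Primary human PBMCs, CD8-depleted, PHA-L (10 ug/mL) then IL-2 activated; donor-matched mock-transduced cells plated 1×10^5/well in R10 with IL-2 (final 50 U/mL), compounds serially diluted from DMSO stocks (top 1000 nM), 72 h.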

[4] = (§1) Therapeutic ratio, ratio of IC50 for Cytotoxicity against human CD4 positive T cells transduced with replication defective HIV containing GFP reporter (delta GPE) to IC50 for Inhibition of Nef protein-dependent MHC-1 HLA-A2 down modulation in human CD4 positive T cells transduced with replication defective HIV containing GFP reporter (delta GPE); type: toxicity, cell-based; conditions: read-out: Ratio IC50
How it was run: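 Primary human CD4+ T cells (PBMC, CD8-depleted, PHA then IL-2 activated) spinoculated with VSV-G-pseudotyped ΔGPE reporter; 48 h later treated with serial dilutions in R10 + 50 U/mL IL-2, top 1000 nM.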

[5] = as §1, with “Neutralization” for “Therapeutic”, “Inhibition of V-ATPase-dependent lysosomal acidification in” for “Cytotoxicity against”
[6] = system: CD4+ T cell; conditions: Human immunodeficiency virus, dose 0.05-10 nM
[7] = Human immunodeficiency virus 1, CD4+ T cell, 24 h

- pIC50 [1]: 5.76
- pIC50 [2, 7]: 6.46
Compound: CC[C@H]1OC(=O)C(C)C(O)[C@@H](C)C[C@@H](C)C(=O)/C=C/[C@H]1C (some centres undefined)
- IC50 at 72 h [3]: 140 nM

Compound: CNC(=O)O[C@@H](CC(C)C)c1nc([C@H]2OC(=O)/C(C)=C/C/C(C)=C/[C@@H](O)[C@@H](C)\C=C(C)/C=C(C)\C=C\[C@@H](O)[C@H](C)[C@H](OC)/C(C)=C/C=C/[C@@H]2C)cs1 [ARCHAZOLID A]
- pIC50 ([2]; cd4+ t cell): 9.33

Compound: CO/C1=C\C(C)=C\[C@@H](C)[C@@H](O)[C@@H](C)C/C(C)=C/C=C/[C@H](OC)[C@@H]([C@@H](C)[C@@H](O)[C@H](C)[C@@]2(OC)C[C@@H](O)[C@H](C)[C@@H](C(C)C)O2)OC1=O
- pIC50 [2, 7]: 7.92
- selectivity ratio [4]: 1.2
- Ratio IC50 [5]: 2.3

Compound: C/C=C/[C@H]1O[C@@](O)([C@@H](C)[C@H](O)[C@H](C)[C@H]2OC(=O)/C(OC)=C/C(C)=C/[C@@H](C)[C@@H](O)[C@@H](CC)[C@@H](OC(C)=O)[C@H](C)C/C(C)=C/C=C/[C@@H]2OC)C[C@@H](OC(C)=O)[C@@H]1C
- pIC50 [2, 7]: 8.44
- selectivity ratio [4]: 2.5
- Ratio IC50 [5]: 5.4

- pIC50 [1]: < 6.00
- pIC50 [2, 7]: < 6.00
Compound: CO[C@H]1/C=C/O[C@@]2(C)Oc3c(C)c(O)c4c(O)c(c(/C=N/N5CCN(C)CC5)c(O)c4c3C2=O)NC(=O)/C(C)=C\C=C\[C@H](C)[C@H](O)[C@@H](C)[C@@H](O)[C@@H](C)[C@H](OC(C)=O)[C@@H]1C [RIFAMPIN]
- IC50 at 72 h [3]: > 1000 nM

Compound: C/C=C/[C@H]1O[C@@](O)([C@@H](C)[C@H](O)[C@H](C)[C@H]2OC(=O)/C(OC)=C/C(C)=C/[C@@H](C)[C@@H](O)[C@@H](CC)[C@@H](OC(C)=O)[C@H](C)C/C(C)=C/C=C/[C@@H]2OC)C[C@@H](O[C@H]2C[C@@H](OC(C)=O)[C@H](OC(C)=O)[C@@H](C)O2)[C@@H]1C
- pIC50 [2, 7]: 8.55
- selectivity ratio [4]: 1.8
- Ratio IC50 [5]: 3.6

Compound: C=C/C=C/C(=O)O[C@@H]1C[C@](O)([C@@H](C)[C@H](O)[C@H](C)[C@H]2OC(=O)/C(OC)=C/C(C)=C/[C@@H](C)[C@@H](O)[C@@H](C)C/C(C)=C/C=C/[C@@H]2OC)O[C@H](C(C)C)[C@H]1C
- pIC50 [2, 7]: 7.77
- selectivity ratio [4]: 1.4
- Ratio IC50 [5]: 1.5

Compound: C/C=C/[C@H]1O[C@@](O)([C@@H](C)[C@H](O)[C@H](C)[C@H]2OC(=O)/C(OC)=C/C(C)=C/[C@@H](C)[C@@H](O)[C@@H](C)[C@@H](O)[C@H](C)C/C(C)=C/C=C/[C@@H]2OC)C[C@@H](O[C@H]2C[C@@H](OC(C)=O)[C@H](OC(N)=O)[C@@H](C)O2)[C@@H]1C
- pIC50 [2, 7]: 9.18
- selectivity ratio [4]: 8
- Ratio IC50 [5]: 21

Compound: C/C=C/[C@H]1O[C@@](O)([C@@H](C)[C@H](O)[C@H](C)[C@H]2OC(=O)/C(OC)=C/C(C)=C/[C@@H](C)[C@@H](O)[C@@H](CC)[C@@H](O)[C@H](C)C/C(C)=C/C=C/[C@@H]2OC)C[C@@H](OC(C)=O)[C@@H]1C
- pIC50 [2, 7]: 8.92
- selectivity ratio [4]: 5.8
- Ratio IC50 [5]: 5.6

Compound: CO/C1=C\C(C)=C\[C@@H](C)[C@@H](O)[C@@H](C)C/C(C)=C/C=C/[C@H](OC)[C@@H]([C@@H](C)[C@@H](O)[C@H](C)[C@H]2C=C(O)[C@H](C)[C@@H](C(C)C)O2)OC1=O
- pIC50 [2, 7]: 6.85
- selectivity ratio [4]: 1.6
- Ratio IC50 [5]: 2.6

Compound: C/C=C/[C@H]1O[C@@](O)([C@@H](C)[C@H](O)[C@H](C)[C@H]2OC(=O)/C(OC)=C/C(C)=C/[C@@H](C)[C@@H](O)[C@@H](CC)[C@@H](O)[C@H](C)C/C(C)=C/C=C/[C@@H]2OC)C[C@@H](O[C@H]2C[C@@H](OC(C)=O)[C@H](OC(N)=O)[C@@H](C)O2)[C@@H]1C
- selectivity ratio [4]: 8.5

Compound: CO/C1=C\C(C)=C\[C@@H](C)[C@@H](O)[C@@H](C)C/C(C)=C/C=C/[C@H](OC)[C@@H]([C@@H](C)[C@@H](O)[C@H](C)[C@@]2(O)C[C@@H](OC(=O)c3ccccc3)[C@H](C)[C@@H](C(C)C)O2)OC1=O
- pIC50 [1]: 6.89

Compound: C/C=C/[C@H]1O[C@@](O)([C@@H](C)[C@H](O)[C@H](C)[C@H]2OC(=O)/C(OC)=C/C(C)=C/[C@@H](C)[C@@H](O)[C@@H](CC)[C@@H](O)[C@H](C)C/C(C)=C/C=C/[C@@H]2OC)C[C@@H](O[C@H]2C[C@@H](O)[C@H](OC(N)=O)[C@@H](C)O2)[C@@H]1C
- inhibition [6]: Dose-Dependent Effect

Compound: C/C=C/[C@H]1O[C@@](O)([C@@H](C)[C@H](O)[C@H](C)[C@H]2OC(=O)/C(OC)=C/C(C)=C/[C@@H](C)[C@@H](O)[C@@H](CC)[C@@H](OC(C)=O)[C@H](C)C/C(C)=C/C=C/[C@@H]2OC)C[C@@H](O[C@H]2C[C@@H](OC(C)=O)[C@H](OC(N)=O)[C@@H](C)O2)[C@@H]1C
- inhibition [6]: Dose-Dependent Effect

- pIC50 [1]: < 6.00
- pIC50 [2, 7]: < 6.00
Compound: COc1cc2c(O)c3c(c(-c4ccc5c(c4)OCO5)c2cc1OC)C(=O)OC3 [DIPHYLLIN]
- IC50 at 72 h [3]: > 1000 nM

Compound: CCCCCCCCC(=O)O[C@@H]1C[C@](O)([C@@H](C)[C@H](O)[C@H](C)[C@H]2OC(=O)/C(OC)=C/C(C)=C/[C@@H](C)[C@@H](O)[C@@H](C)C/C(C)=C/C=C/[C@@H]2OC)O[C@H](C(C)C)[C@H]1C
- pIC50 [2, 7]: 6.89
- selectivity ratio [4]: 1.1
- Ratio IC50 [5]: 1.2

- pIC50 [1]: < 6.00
- pIC50 [2, 7]: < 6.00
Compound: CC[C@H]1OC(=O)[C@H](C)[C@@H](O[C@@H]2O[C@H](C)C[C@H](N(C)C)[C@H]2O)[C@@H](C)C[C@@H](C)C(=O)/C=C/[C@H]1C
- IC50 at 72 h [3]: > 1000 nM

Compound: C/C=C/[C@H]1O[C@@](O)([C@@H](C)[C@H](O)[C@H](C)[C@H]2OC(=O)/C(OC)=C/C(C)=C/[C@@H](C)[C@@H](O)[C@@H](CC)[C@@H](O)[C@H](C)C/C(C)=C/C=C/[C@@H]2OC)C[C@@H](O[C@H]2C[C@@H](OC(C)=O)[C@H](OC(C)=O)[C@@H](C)O2)[C@@H]1C
- pIC50 [2, 7]: 9.14
- selectivity ratio [4]: 1.8
- Ratio IC50 [5]: 4.2

Compound: CO/C1=C\C(C)=C\[C@@H](C)[C@@H](O)[C@@H](C)C/C(C)=C/C=C/[C@H](OC)[C@@H]([C@@H](C)[C@@H](O)[C@H](C)[C@H]2C[C@@H](OC)[C@H](C)[C@@H](C(C)C)O2)OC1=O
- pIC50 [2, 7]: 7.70
- selectivity ratio [4]: 1.4
- Ratio IC50 [5]: 2.7

Compound: CO/C1=C\C(C)=C\[C@@H](C)[C@@H](O)[C@@H](C)C/C(C)=C/C=C/[C@H](OC)[C@@H]([C@@H](C)[C@@H](O)[C@H](C)[C@@]2(O)C[C@@H](O[C@@H]3O[C@@H](C)[C@H](O)[C@@H](O)[C@H]3OC)[C@H](C)[C@@H](C(C)C)O2)OC1=O
- CC50 at 72 h [3]: 1.4 nM

Compound: C/C=C/[C@H]1O[C@@H]([C@@H](C)[C@H](O)[C@H](C)[C@H]2OC(=O)/C(OC)=C/C(C)=C/[C@@H](C)[C@@H](O)[C@@H](CC)[C@@H](O)[C@H](C)C/C(C)=C/C=C/[C@@H]2OC)C[C@@H](O)[C@@H]1C
- pIC50 [2, 7]: 8.35

Compound: CCCCC(=O)O[C@@H]1C[C@](O)([C@@H](C)[C@H](O)[C@H](C)[C@H]2OC(=O)/C(OC)=C/C(C)=C/[C@@H](C)[C@@H](O)[C@@H](C)C/C(C)=C/C=C/[C@@H]2OC)O[C@H](C(C)C)[C@H]1C
- pIC50 [2, 7]: 7.43
- selectivity ratio [4]: 1.4
- Ratio IC50 [5]: 1.5

Compound: CO/C1=C\C(C)=C\[C@@H](C)C(=O)[C@@H](C)C/C(C)=C/C=C/[C@H](OC)[C@@H]([C@@H](C)[C@@H](O)[C@H](C)[C@@]2(O)CC(=O)[C@H](C)[C@@H](C(C)C)O2)OC1=O
- pIC50 ([2]; cd4+ t cell): < 6.00

Compound: CO/C1=C\C(C)=C\[C@@H](C)C(=O)[C@@H](C)C/C(C)=C/C=C/[C@H](OC)[C@@H]([C@@H](C)[C@@H](O)[C@H](C)[C@@]2(O)C[C@@H](O)[C@H](C)[C@@H](C(C)C)O2)OC1=O
- pIC50 ([2]; cd4+ t cell): < 6.00

Compound: CO/C1=C\C(C)=C\[C@@H](C)[C@@H](O)[C@@H](C)C/C(C)=C/C=C/[C@H](OC)[C@@H]([C@@H](C)[C@@H](O)[C@H](C)[C@H]2C[C@@H](O)[C@H](C)[C@@H](C(C)C)O2)OC1=O
- pIC50 [2, 7]: 7.47
- selectivity ratio [4]: 1.4
- Ratio IC50 [5]: 4.1

Compound: C/C=C/C=C/[C@H]1O[C@@](O)([C@@H](C)[C@H](O)[C@H](C)[C@H]2OC(=O)/C(OC)=C/C(C)=C/[C@@H](C)[C@@H](O)[C@@H](C)C/C(C)=C/C=C/[C@@H]2OC)C[C@@H](O[C@H]2C[C@@H](O)[C@H](O)[C@@H](C)O2)[C@@H]1C
- CC50 at 72 h [3]: 1.3 nM

Compound: C/C=C/[C@H]1O[C@@H]([C@@H](C)[C@H](O)[C@H](C)[C@H]2OC(=O)/C(OC)=C/C(C)=C/[C@@H](C)[C@@H](O)[C@@H](CC)[C@@H](O)[C@H](C)C/C(C)=C/C=C/[C@@H]2O)C[C@@H](O)[C@@H]1C
- pIC50 [2, 7]: 6.40

Source: ChEMBL document CHEMBL5528081 (J Med Chem, 2024)
